Results taken from ChEMBL document CHEMBL4177758, “Rational Drug Design of Topically Administered Caspase 1 Inhibitors for the Treatment of Inflammatory Acne” (J Med Chem, 2018).
Converted amounts (≈) assume the structure as drawn. The source made the active and inactive calls. No cut-off for these calls is given here.

Key:
[1] = Lipophilicity, log D of the compound at pH 6.5 by chromatographic method; format: physicochemical; conditions: buffer
In short: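 Chromatographic lipophilicity at pH 6.5, converted to ChromLogD = CHI × 0.0857 − 2.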

Caspase-1 [2] = biological target: T1, Caspase-1 (Homo sapiens, UniProt P29466); experiment: Inhibition of human recombinant caspase-1 using AC-WEHD-AMC as substrate at Km after 20 mins by fluorescence assay
T1 sequence (P29466 whole entry): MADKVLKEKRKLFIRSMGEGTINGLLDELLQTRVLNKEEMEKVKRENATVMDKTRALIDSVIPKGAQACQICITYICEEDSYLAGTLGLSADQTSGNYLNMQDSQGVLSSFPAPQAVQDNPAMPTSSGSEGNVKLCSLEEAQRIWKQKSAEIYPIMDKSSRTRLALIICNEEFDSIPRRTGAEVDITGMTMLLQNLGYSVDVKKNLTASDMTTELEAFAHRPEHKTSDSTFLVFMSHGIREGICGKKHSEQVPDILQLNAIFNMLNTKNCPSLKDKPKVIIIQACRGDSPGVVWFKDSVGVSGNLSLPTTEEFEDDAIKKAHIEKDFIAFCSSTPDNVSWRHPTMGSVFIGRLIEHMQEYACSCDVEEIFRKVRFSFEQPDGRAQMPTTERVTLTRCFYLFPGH

[3] = Aqueous solubility of the compound in pH 7.4 buffered water after 24 hrs; format: physicochemical
In short: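 Semi-thermodynamic protocol: a mixture made from a 10 mM DMSO stock is diluted into pH 7.4 buffered water and stirred 24 h before the concentration is measured.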

Caspase-1 [4] = biological target: T1, Caspase-1; experiment: Inhibition of caspase-1 in human THP1 cells assessed as decrease in LPS-induced IL-1beta secretion after overnight incubation by sandwich immunoassay; format: cell-based
[5] = Solubility of the compound in PG/EtOH solution; format: physicochemical
Caspase-1 [6] = biological target: T1, Caspase-1; experiment: Inhibition of human recombinant caspase-1 using AC-WEHD-AMC as substrate at 20 times Km after 20 mins by fluorescence assay
In short: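 Human recombinant caspase-1 in pH 7.4 HEPES buffer (100 mM NaCl, 0.1% CHAPS, 1 mM EDTA, 10% glycerol, 10 mM DTT) with Ac-WEHD-AMC at 200 μM final. Compounds tested at 10 000–0.04 nM in 1% DMSO. Enzyme level is set to convert under 20% of substrate in 20 min at room temperature. Free AMC read at ex 340/em 450 nm; IC50 from a four-parameter logistic fit.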

Caspase-1 (Homo sapiens) [7] = biological target: T2, Caspase-1 (Homo sapiens) (UniProt P29466); experiment: Reversible inhibition of human recombinant caspase-1 using AC-WEHD-AMC as substrate at 10 times IC50 preincubated for 1 hr followed by 100 fold dilution with substrate measured for 2 hrs by fluorescence assay
T2 sequence (whole entry): T1 sequence (P29466 whole entry)
In short: (§1)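 Jump dilution using the caspase-1 assay reagents. A 100X enzyme solution is preincubated 1 h with inhibitor at its IC90 (1% DMSO), then diluted 100-fold into Ac-WEHD-AMC at Km. AMC formation is recorded continuously for 2 h. The progress-curve slope is normalized to the DMSO control: about 90% indicates reversible, about 10% pseudo-irreversible.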

Caspase-1 (Homo sapiens) [8] = biological target: T2, Caspase-1 (Homo sapiens); experiment: Pseudoirreversible inhibition of human recombinant caspase-1 using AC-WEHD-AMC as substrate at 10 times IC50 preincubated for 1 hr followed by 100 fold dilution with substrate measured for 2 hrs by fluorescence assay; in short: as §1
[9] = Intrinsic clearance in human epidermal keratinocyte S9 fraction assessed per mg of protein; format: ADME
[10] = Phototoxicity in NHEK assessed as decrease in cell viability after 24 hrs in presence of UV light by neutral red uptake assay; conditions: human
In short: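 Keratinocyte neutral red uptake assay adapted from the OECD 432 3T3 NRU test. Cells are irradiated with a simulated daily UV dose of 6 J/cm², and viability is read after 24 h exposure to compound.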

[11] = Chemical stability in 96% ethanol assessed as parent compound recovery at 23 degC after 3 months; format: physicochemical; conditions: read-out: Drug recovery
In short: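 Compounds bearing the aspartyl aldehyde warhead are held in 96% ethanol at 23 °C and assayed as percent of parent compound recovered. Readings taken after 4 weeks are projected to 12 weeks with best-fit kinetic-order equations. Tautomers and potential stereoisomers are counted as parent.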

[12] = Intrinsic clearance in NHEK cells assessed per 10^6 cells; format: ADME, cell-based; conditions: human

SMILES: CC(C(=O)N[C@H]1CC(=O)OC1O)n1c(=O)c(NC(=O)c2ccc(Nc3cnc4ccccc4n3)cc2)cn(C)c1=O (some centres undefined)
- chromatographic logD [1]: 1.9
- IC50 (Caspase-1 [2]; read-out: IC50): 5.6 nM
- solubility at 24 h [3]: 96 µM (≈ 53.7 µg/mL)
- IC50 (Caspase-1 [4]): 48 nM
- solubility [5]: 890 µM (≈ 498 µg/mL)
- IC50 (Caspase-1 [6]): 31.6 nM

SMILES: CC(C)N(NC(=O)c1ccc2ccccc2c1)C(=O)C1CNC[C@H]1C(=O)N[C@H]1CC(=O)OC1O (some centres undefined)
- IC50 (Caspase-1 [2]; read-out: pIC50 (converted)): 251 to 10000 nM
- IC50 (Caspase-1 [6]): 1580 to 10000 nM

SMILES: CC(C)N(NC(=O)c1ccc2ccccc2c1)C(=O)[C@@H]1CCCC[C@H]1C(=O)N[C@H]1CC(=O)OC1O (some centres undefined)
- reversible inhibition call (jump dilution) (Caspase-1 (Homo sapiens) [7]): Active

SMILES: CC(C)n1cc(NC(=O)c2ccc(Nc3cnc4ccccc4n3)cc2)c(=O)n(CC(=O)N[C@H]2CC(=O)OC2O)c1=O (some centres undefined)
- chromatographic logD [1]: 2.3
- IC50 (Caspase-1 [2]; read-out: IC50): 3 nM
- solubility at 24 h [3]: 8.3 µM (≈ 4.76 µg/mL)
- IC50 (Caspase-1 [4]): 53 nM
- solubility [5]: 5200 µM (≈ 2980 µg/mL)

SMILES: CC(C)N(NC(=O)c1ccc2ccccc2c1)C(=O)C1CCCC[C@H]1C(=O)N[C@H]1CC(=O)OC1O (some centres undefined)
- IC50 (Caspase-1 [2]; read-out: pIC50 (converted)): 251 to 10000 nM
- IC50 (Caspase-1 [6]): 1580 to 10000 nM

SMILES: CC(C)[C@H](NC(=O)[C@H](Cc1ccc(O)cc1)NC(=O)OCc1ccccc1)C(=O)N[C@@H](C)C(=O)N[C@@H](CC(=O)O)C(=O)CF
- pseudo-irreversible inhibition (qualitative call) (Caspase-1 (Homo sapiens) [8]): Active

SMILES: CC(C(=O)N[C@H]1CC(=O)OC1O)n1c(=O)c(NC(=O)c2ccc3ccccc3c2)cn(C)c1=O (some centres undefined)
- reversible inhibition call (jump dilution) (Caspase-1 (Homo sapiens) [7]): Active
- IC50 (Caspase-1 [2]; read-out: pIC50 (converted)): 501 nM
- IC50 (Caspase-1 [6]): 7940 nM

SMILES: CCC(C(=O)N[C@H]1CC(=O)OC1O)n1c(=O)c(NC(=O)c2ncc(Nc3ccc4ccccc4c3)cc2C)cn(C(C)C)c1=O (some centres undefined)
- CL [9]: 2 uL/min/mg protein
- chromatographic logD [1]: 4.5
- Activity [10]: Toxic
- remaining at 2191.5 h [11]: 100%
- CL [12]: 7.7 uL/min/10^6 cells
- solubility at 24 h [3]: 2 µM (≈ 1.23 µg/mL)
- IC50 (Caspase-1 [4]): 200 nM
- solubility [5]: 49000 µM (≈ 30100 µg/mL)

SMILES: CC(C)[C@H](NC(=O)c1ccc2ccccc2c1)C(=O)N1C2CCC(O)(CC2)C1C(=O)N[C@H]1CC(=O)OC1O (some centres undefined)
- IC50 (Caspase-1 [2]; read-out: pIC50 (converted)): 15.8 nM
- IC50 (Caspase-1 [6]): 100 nM

SMILES: CCC(C(=O)N[C@H]1CC(=O)OC1O)n1c(=O)c(NC(=O)c2ccc(Nc3ccc4ccccc4c3)cc2C)cn(C(C)C)c1=O (some centres undefined)
- chromatographic logD [1]: 4
- remaining at 2191.5 h [11]: 72%
- IC50 (Caspase-1 [4]): 76 nM

SMILES: CC(C)N(NC(=O)c1nccc2ccccc12)C(=O)[C@@H]1CCCC[C@H]1C(=O)N[C@H]1CC(=O)OC1O (some centres undefined)
- reversible inhibition call (jump dilution) (Caspase-1 (Homo sapiens) [7]): Active

SMILES: O=C1C[C@H](NC(=O)[C@@H]2CC[C@@H]3CCCC[C@H](NC(=O)c4nccc5ccccc45)C(=O)N32)C(O)O1 (some centres undefined)
- pseudo-irreversible inhibition (qualitative call) (Caspase-1 (Homo sapiens) [8]): Active

SMILES: CC(C)n1cc(NC(=O)c2ccc(Nc3ccc4ccccc4c3)cc2)c(=O)n(C2(C(=O)N[C@H]3CC(=O)OC3O)CC2)c1=O (some centres undefined)
- CL [9]: < 0.82 uL/min/mg protein
- chromatographic logD [1]: 3.5
- remaining at 2191.5 h [11]: 99%
- CL [12]: 2.1 uL/min/10^6 cells
- solubility at 24 h [3]: 66 µM (≈ 39.4 µg/mL)
- IC50 (Caspase-1 [4]): 23 nM
- solubility [5]: 31000 µM (≈ 18500 µg/mL)

SMILES: CCC(C(=O)N[C@H]1CC(=O)OC(O)C1)n1c(=O)c(NC(=O)c2ccc(Nc3ccc4ccccc4c3)cc2C)cn(C(C)C)c1=O (some centres undefined)
- CL [9]: 2.9 uL/min/mg protein
- chromatographic logD [1]: 3.8
- remaining at 2191.5 h [11]: 84%
- CL [12]: 13 uL/min/10^6 cells
- solubility at 24 h [3]: 42 µM (≈ 26.4 µg/mL)
- IC50 (Caspase-1 [4]): 210 nM

SMILES: C[C@@H](C(=O)N[C@H]1CC(=O)OC1O)N1C(=O)C[C@H](NC(=O)c2ccc3ccccc3c2)C1=O (some centres undefined)
- pseudo-irreversible inhibition (qualitative call) (Caspase-1 (Homo sapiens) [8]): Active
